Data as given in ChEMBL document CHEMBL1122384, “Synthesis and evaluation of 24-(isopropyl[75Se]seleno)chol-5-en-3 beta-ol” (J Med Chem, 1983).

Key:
[1] = tested on: Rattus norvegicus; experiment: Tested for distribution of radioactivity in female rat tissue at 6 hr after intravenous administration in ovaries; type: ADME, organism-based; conditions: in vivo
Method in brief: (§1)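 Female Fischer 344 rats (160–180 g), food and water ad libitum. Se-75-labeled steroid dissolved in EtOH, formulated in Tween 80–EtOH–saline; 5–10 μCi in 1 mL injected into a lateral tail vein under light Et₂O anesthesia. At each time point, 3 rats killed by decapitation under Et₂O. Organs rinsed with saline, blotted, weighed and gamma counted. Values are % dose/g, mean and range.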

[2] = tested on: Rattus norvegicus; experiment: Tested for distribution of radioactivity in female rat tissue at 1 hr after intravenous administration in liver; type: ADME, organism-based; conditions: in vivo
Method in brief: (§2)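 Female Fischer 344 rats (160–180 g), food and water ad libitum, received 5–10 μCi i.v. via lateral tail vein (1 mL Tween 80–EtOH–saline) under light Et₂O anesthesia. At each time they were anesthetized and decapitated, and organs were rinsed in saline, blotted, weighed and gamma counted. Values are % dose/g, mean and range of 3 rats.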

[3] = tested on: Rattus norvegicus; experiment: Tested for distribution of radioactivity in female rat tissue at 6 hr after intravenous administration in kidney; type: ADME, organism-based; conditions: in vivo; method in brief: as §2
[4] = tested on: Rattus norvegicus; experiment: Tested for distribution of radioactivity in female rat tissue at 18 hr after intravenous administration in blood; type: ADME, organism-based; conditions: in vivo; method in brief: as §2
[5] = tested on: Rattus norvegicus; experiment: Tested for distribution of radioactivity in female rat tissue at 7 day after intravenous administration in adrenal; type: ADME, organism-based; conditions: in vivo, 168 h; method in brief: as §1
[6] = tested on: Rattus norvegicus; experiment: Tested for distribution of radioactivity in female rat tissue at 21 day after intravenous administration in liver; type: ADME, organism-based; conditions: in vivo, 504 h; method in brief: as §2
[7] = species on record: Homo sapiens; experiment: Adsorbed radiation dose value was calculated to human pancreas; type: functional
Method in brief: (§3)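 Human absorbed radiation dose estimated by the standard MIRD method from rat tissue distribution (% dose/g, 1 h–21 days) and excretion data. Excretion came from three individually caged female rats, with urine and feces collected daily over 21 days.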

[8] = Adrenal/Tissue ratio calculated from percent dose per gram of tissue determined after 1 day intravenous administration from blood; type: functional
Method in brief: (§4)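 Female Fischer 344 rats (160–180 g), fed ad libitum. Steroid dissolved in EtOH, formulated in Tween 80–EtOH–saline, 5–10 μCi in 1 mL given into a lateral tail vein under light Et₂O anesthesia. Organs removed 1 day post-injection, rinsed, blotted, weighed and gamma counted, 3 rats per time point. Ratios taken from adrenal vs tissue % dose/g.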

[9] = tested on: Rattus norvegicus; experiment: Tested for distribution of radioactivity in female rat tissue at 3 day after intravenous administration in kidney; type: ADME, organism-based; conditions: in vivo, 72 h; method in brief: as §2
[10] = tested on: Rattus norvegicus; experiment: Tested for distribution of radioactivity in female rat tissue at 14d ay after intravenous administration in liver; type: ADME, organism-based; conditions: in vivo; method in brief: as §2
[11] = tested on: Rattus norvegicus; experiment: Tested for distribution of radioactivity in female rat tissue at 1 hr after intravenous administration in adrenal; type: ADME, organism-based; conditions: in vivo; method in brief: as §2
[12] = species on record: Homo sapiens; experiment: Adsorbed radiation dose value was calculated to human adrenals; type: functional, Adrenal gland; method in brief: as §3
[13] = tested on: Rattus norvegicus; experiment: Tested for distribution of radioactivity in female rat tissue at 21 day after intravenous administration in blood; type: ADME, organism-based; conditions: in vivo, 504 h; method in brief: as §2
[14] = tested on: Rattus norvegicus; experiment: Tested for distribution of radioactivity in female rat tissue at 3 day after intravenous administration in adrenal; type: ADME, organism-based; conditions: in vivo, 72 h; method in brief: as §2
[15] = species on record: Homo sapiens; experiment: Adsorbed radiation dose value was calculated to human liver; type: functional; method in brief: as §3
[16] = tested on: Rattus norvegicus; experiment: Tested for distribution of radioactivity in female rat tissue at 21 day after intravenous administration in ovaries; type: ADME, organism-based; conditions: in vivo, 504 h; method in brief: as §2
[17] = tested on: Rattus norvegicus; experiment: Tested for distribution of radioactivity in female rat tissue at 6 hr after intravenous administration in adrenal; type: ADME, organism-based; conditions: in vivo; method in brief: as §2
[18] = tested on: Rattus norvegicus; experiment: Tested for distribution of radioactivity in female rat tissue at 18 hr after intravenous administration in liver; type: ADME, organism-based; conditions: in vivo; method in brief: as §2
[19] = tested on: Rattus norvegicus; experiment: Tested for distribution of radioactivity in female rat tissue at 21 day after intravenous administration in adrenal; type: ADME, organism-based; conditions: in vivo, 504 h; method in brief: as §2
[20] = tested on: Rattus norvegicus; experiment: Tested for distribution of radioactivity in female rat tissue at 1 hr after intravenous administration in blood; type: ADME, organism-based; conditions: in vivo; method in brief: as §2
[21] = Adrenal/Tissue ratio calculated from percent dose per gram of tissue determined after 1 day intravenous administration from lung; type: functional; method in brief: as §4
[22] = species on record: Homo sapiens; experiment: Adsorbed radiation dose value was calculated to human total body; type: functional; method in brief: as §3
[23] = tested on: Rattus norvegicus; experiment: Tested for distribution of radioactivity in female rat tissue at 18 hr after intravenous administration in adrenal; type: ADME, organism-based; conditions: in vivo; method in brief: as §2
[24] = tested on: Rattus norvegicus; experiment: Tested for distribution of radioactivity in female rat tissue at 3 day after intravenous administration in ovaries; type: ADME, organism-based; conditions: in vivo, 72 h; method in brief: as §2
[25] = tested on: Rattus norvegicus; experiment: Tested for distribution of radioactivity in female rat tissue at 14d ay after intravenous administration in ovaries; type: ADME, organism-based; conditions: in vivo; method in brief: as §2
[26] = tested on: Rattus norvegicus; experiment: Tested for distribution of radioactivity in female rat tissue at 6 hr after intravenous administration in liver; type: ADME, organism-based; conditions: in vivo; method in brief: as §2
[27] = tested on: Rattus norvegicus; experiment: Tested for distribution of radioactivity in female rat tissue at 6 hr after intravenous administration in blood; type: ADME, organism-based; conditions: in vivo; method in brief: as §2
[28] = tested on: Rattus norvegicus; experiment: Tested for distribution of radioactivity in female rat tissue at 7 day after intravenous administration in ovaries; type: ADME, organism-based; conditions: in vivo, 168 h; method in brief: as §1
[29] = Adrenal/Tissue ratio calculated from percent dose per gram of tissue determined after 1 day intravenous administration from spleen; type: functional; method in brief: as §4
[30] = species on record: Homo sapiens; experiment: Adsorbed radiation dose value was calculated to human lungs; type: functional; method in brief: as §3
[31] = tested on: Rattus norvegicus; experiment: Tested for distribution of radioactivity in female rat tissue at 3 day after intravenous administration in blood; type: ADME, organism-based; conditions: in vivo, 72 h; method in brief: as §2
[32] = tested on: Rattus norvegicus; experiment: Tested for distribution of radioactivity in female rat tissue at 1 hr after intravenous administration in ovaries; type: ADME, organism-based; conditions: in vivo; method in brief: as §2
[33] = tested on: Rattus norvegicus; experiment: Tested for distribution of radioactivity in female rat tissue at 18 hr after intravenous administration in kidney; type: ADME, organism-based; conditions: in vivo; method in brief: as §2
[34] = Adrenal/Tissue ratio calculated from percent dose per gram of tissue determined after 1 day intravenous administration from kidney; type: functional; method in brief: as §4
[35] = tested on: Rattus norvegicus; experiment: Tested for distribution of radioactivity in female rat tissue at 24 hr r after intravenous administration in liver; type: ADME, organism-based; conditions: in vivo; method in brief: as §2
[36] = tested on: Rattus norvegicus; experiment: Tested for distribution of radioactivity in female rat tissue at 24 hr r after intravenous administration in adrenal; type: ADME, organism-based; conditions: in vivo; method in brief: as §2
[37] = species on record: Homo sapiens; experiment: Adsorbed radiation dose value was calculated to human spleen; type: functional; method in brief: as §3
[38] = tested on: Rattus norvegicus; experiment: Tested for distribution of radioactivity in female rat tissue at 7 day after intravenous administration in blood; type: ADME, organism-based; conditions: in vivo, 168 h; method in brief: as §1
[39] = tested on: Rattus norvegicus; experiment: Tested for distribution of radioactivity in female rat tissue at 24 hr r after intravenous administration in ovaries; type: ADME, organism-based; conditions: in vivo; method in brief: as §2
[40] = species on record: Homo sapiens; experiment: Adsorbed radiation dose value was calculated to human small intestine; type: functional; method in brief: as §3
[41] = tested on: Rattus norvegicus; experiment: Tested for distribution of radioactivity in female rat tissue at 7 day after intravenous administration in kidney; type: ADME, organism-based; conditions: in vivo, 168 h; method in brief: as §1
[42] = tested on: Rattus norvegicus; experiment: Tested for distribution of radioactivity in female rat tissue at 14d ay after intravenous administration in adrenal; type: ADME, organism-based; conditions: in vivo; method in brief: as §2
[43] = tested on: Rattus norvegicus; experiment: Tested for distribution of radioactivity in female rat tissue at 21 day after intravenous administration in kidney; type: ADME, organism-based; conditions: in vivo, 504 h; method in brief: as §2
[44] = tested on: Rattus norvegicus; experiment: Tested for distribution of radioactivity in female rat tissue at 1 hr after intravenous administration in kidney; type: ADME, organism-based; conditions: in vivo; method in brief: as §2
[45] = tested on: Rattus norvegicus; experiment: Tested for distribution of radioactivity in female rat tissue at 7 day after intravenous administration in liver; type: ADME, organism-based; conditions: in vivo, 168 h; method in brief: as §1
[46] = Adrenal/Tissue ratio calculated from percent dose per gram of tissue determined after 1 day intravenous administration from ovaries; type: functional; method in brief: as §4
[47] = tested on: Rattus norvegicus; experiment: Tested for distribution of radioactivity in female rat tissue at 24 hr r after intravenous administration in kidney; type: ADME, organism-based; conditions: in vivo; method in brief: as §2
[48] = tested on: Rattus norvegicus; experiment: Tested for distribution of radioactivity in female rat tissue at 3 day after intravenous administration in liver; type: ADME, organism-based; conditions: in vivo, 72 h; method in brief: as §2
[49] = Adrenal/Tissue ratio calculated from percent dose per gram of tissue determined after 1 day intravenous administration from pancreas; type: functional
Method in brief: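 Female Fischer 344 rats (160–180 g), food and water ad libitum, lightly anaesthetized with Et2O. [75Se]-labelled steroid was given in Tween 80–EtOH–saline, 5–10 μCi, by lateral tail-vein injection. Rats were killed by decapitation under Et2O; organs were rinsed, blotted, weighed and gamma-counted. Adrenal/tissue ratio is from % dose/g, mean of three rats per time point.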

[50] = species on record: Homo sapiens; experiment: Adsorbed radiation dose value was calculated to human ovaries; type: functional, Female gonad; method in brief: as §3
[51] = Adrenal/Tissue ratio calculated from percent dose per gram of tissue determined after 1 day intravenous administration from liver; type: functional; method in brief: as §4
[52] = tested on: Rattus norvegicus; experiment: Tested for distribution of radioactivity in female rat tissue at 24 hr r after intravenous administration in blood; type: ADME, organism-based; conditions: in vivo; method in brief: as §2
[53] = species on record: Homo sapiens; experiment: Adsorbed radiation dose value was calculated to human kidney; type: functional; method in brief: as §3
[54] = tested on: Rattus norvegicus; experiment: Tested for distribution of radioactivity in female rat tissue at 14d ay after intravenous administration in kidney; type: ADME, organism-based; conditions: in vivo; method in brief: as §2
[55] = tested on: Rattus norvegicus; experiment: Tested for distribution of radioactivity in female rat tissue at 14d ay after intravenous administration in blood; type: ADME, organism-based; conditions: in vivo; method in brief: as §2
[56] = tested on: Rattus norvegicus; experiment: Tested for distribution of radioactivity in female rat tissue at 18 hr after intravenous administration in ovaries; type: ADME, organism-based; conditions: in vivo; method in brief: as §2

Dose/g [1]: 4.95%
Dose/g [2]: 6.73%
Dose/g [3]: 1.69%
Dose/g [4]: 1%
Dose/g [5]: 29.5%
Dose/g [6]: 0.34%
Dose/g [9]: 1.48%
Dose/g [10]: 0.5%
Dose/g [11]: 15.65%
Dose/g [13]: 0.11%
Dose/g [14]: 32.32%
Dose/g [16]: 2.52%
Dose/g [17]: 35.61%
Dose/g [18]: 2.78%
Dose/g [19]: 15.22%
Dose/g [20]: 3.97%
Dose/g [23]: 42.97%
Dose/g [24]: 3.81%
Dose/g [25]: 2.83%
Dose/g [26]: 4.93%
Dose/g [27]: 2.08%
Dose/g [28]: 3.82%
Dose/g [31]: 0.38%
Dose/g [32]: 2.24%
Dose/g [33]: 1.87%
Dose/g [35]: 1.76%
Dose/g [36]: 47.75%
Dose/g [38]: 0.26%
Dose/g [39]: 5.29%
Dose/g [41]: 1.34%
Dose/g [42]: 18.23%
Dose/g [43]: 0.64%
Dose/g [44]: 1.31%
Dose/g [45]: 0.68%
Dose/g [47]: 1.59%
Dose/g [48]: 0.99%
Dose/g [52]: 0.71%
Dose/g [54]: 0.91%
Dose/g [55]: 0.16%
Dose/g [56]: 6.12%
Compound: CC(C)[Se]CCC[C@H](C)[C@H]1CC[C@H]2[C@@H]3CC=C4C[C@@H](O)CC[C@]4(C)[C@H]3CC[C@]12C
Dose [7]: 3.4 rd mCi-1
Ratio [8]: 67.3
Dose [12]: 30 rd mCi-1
Dose [15]: 3.7 rd mCi-1
Ratio [21]: 10.9
Dose [22]: 1.8 rd mCi-1
Ratio [29]: 19.2
Dose [30]: 3.2 rd mCi-1
Ratio [34]: 30
Dose [37]: 3.4 rd mCi-1
Dose [40]: 3.5 rd mCi-1
Ratio [46]: 9
Ratio [49]: 46.4
Dose [50]: 5.9 rd mCi-1
Ratio [51]: 27.1
Dose [53]: 3.8 rd mCi-1
